Assay results: ChEMBL document CHEMBL2157987, “Benzimidazole bearing oxadiazole and triazolo-thiadiazoles nucleus: design and synthesis as anticancer agents” (2012)

Assays:
UO-31 = test: Cytotoxicity against human UO31 cells assessed as cell growth at 10 uM after 48 hrs by SRB assay; format: functional; conditions: UO-31, 48 h, read-out: Activity
Outline: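 This was a single-concentration screen on UO-31 in RPMI 1640 with 5% FBS. Compound went on 24 h after plating, with 48 h exposure at 37 °C. End point was sulforhodamine B protein staining read at 515 nm. Results are percent growth of treated cells relative to untreated controls and time-zero plates.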

K562 = test: Cytotoxicity against human K562 cells assessed as cell growth at 10 uM after 48 hrs by SRB assay; format: functional; conditions: K562, 48 h, read-out: Activity
Outline: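 NCI single-dose screen at 10 µM. Cells were incubated 48 h and the end point was read by sulforhodamine B protein staining. Results are given as percent growth of treated cells relative to untreated controls. Growth of 32% or less was counted as active.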

## O=C(CCc1nnc(-c2cc(O)c(O)c(O)c2)o1)c1nc2ccccc2[nH]1
UO-31
  growth at 10 µM: 62.2%

## O=C(CCc1nnc(/C=C/c2ccccc2)o1)c1nc2ccccc2[nH]1
K562
  growth at 10 µM: 24.6%

## O=C(CCc1nnc2sc(-c3cc(O)c(O)c(O)c3)nn12)c1nc2ccccc2[nH]1
K562
  growth at 10 µM: 8.3%

## Nc1cc(Br)c(-c2nn3c(CCC(=O)c4nc5ccccc5[nH]4)nnc3s2)c(Br)c1
K562
  growth at 10 µM: 7.05%

## O=C(CCc1nnc2sc(/C=C/c3ccccc3)nn12)c1nc2ccccc2[nH]1
K562
  growth at 10 µM: 2.17%
